{"source": "paper PMC3566476", "about": "(Neuropharmacology, 2010)", "key": {"motor coordination": {"test_system": "motor coordination", "conditions": "mouse, in vivo, ip"}, "locomotor activity": {"test_system": "locomotor activity", "assay": "Locomotor activity", "type": "in vivo, mouse", "summary_of_the_method": "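Male mice (7–12 weeks) were tested in the light phase. Sixty min after i.p. test compound (16, 48, 100, 160 mg/kg) or vehicle, each mouse was placed in a 20-cm circular enclosure with 4 photocells. Total photocell interruptions were counted over 1 h. n = 10/group; one-way ANOVA with Scheffe post hoc test.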"}, "[1]": {"test_system": "chronic constriction injury (CCI) of the sciatic nerve", "assay": "CCI neuropathic pain model, mechanical sensitization", "type": "in vivo, mouse"}, "[2]": {"test_system": "rat neuropathic pain model", "conditions": "ref Knabl et al., 2008, cited from earlier work; for Analgesic effect during repeated administration (tolerance): once per day for nine days"}, "sedation [3]": {"test_system": "sedation", "conditions": "clinical development stopped; ref Atack et al., 2010; cited from earlier work"}, "[4]": {"test_system": "chronic constriction injury (CCI) of the sciatic nerve", "assay": "CCI neuropathic pain model, heat hyperalgesia", "type": "in vivo, mouse", "summary_of_the_method": "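Male mice (7–12 weeks) had left sciatic nerve CCI under 2% isoflurane, with three loose chromic gut ligatures. On day 7, test compound 16 mg/kg or vehicle was given i.p. Radiant-heat paw withdrawal latency (plantar test) was taken for 3 h, with 4–5 readings averaged per time point and ipsi/contralateral paws tested alternately. AUC used the pre-drug baseline subtracted. n = 6/group; unpaired t-test.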"}, "[5]": {"biological_target": "native GABAA receptors in membranes derived from spinal cord", "assay": "[3H]flumazenil competition binding, spinal cord membranes", "conditions": "mouse spinal cord membranes, 1.2 nM [3H]flumazenil, mean ± SD of 3", "summary_of_the_method": "(§1)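 Brain or spinal cord from male C57BL/6 mice (25–30 g) was homogenized in 10 mM Tris pH 7.4, 150 mM NaCl with protease inhibitors. Spins at 1000 g then 20,000 g (4°C); the pellet was washed in 10 mM Tris-HCl pH 7.4, 100 mM KCl. About 50 μg protein was incubated with increasing test compound and 1.2 nM [3H]flumazenil, 90 min on ice, then filtered. Nonspecific binding: 10 μM clonazepam. Scintillation counting; 3 independent runs.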"}, "α2β3γ2 GABAA receptor": {"biological_target": "α2β3γ2 GABAA receptor (Homo sapiens, UniProt P18507+P47869)", "assay": "[3H]flumazenil competition binding, L cells α2β3γ2", "conditions": "recombinant receptors, α2 versus α1"}, "[6]": {"test_system": "zymosan A induced inflammatory hyperalgesia", "assay": "Zymosan A model of inflammatory pain, mechanical sensitization", "type": "in vivo, mouse", "conditions": "48 hours after zymosan A, 16 mg / kg i.p., 3 hours, n = 6", "summary_of_the_method": "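Zymosan A (0.06 mg in 20 μl 0.9% NaCl) was injected s.c. into the left plantar hindpaw of male mice. After 48 h, test compound 16 mg/kg or vehicle was given i.p. Dynamic von Frey withdrawal thresholds were monitored for 3 h (4–5 readings averaged). AUC used the day-2 pre-drug baseline subtracted. n = 6/group; unpaired t-test.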"}, "α1β3γ2 GABAA receptor": {"test_system": "α1β3γ2 GABAA receptor", "assay": "[3H]flumazenil competition binding, L cells α1β3γ2", "conditions": "L cells α1β3γ2, [3H]flumazenil", "summary_of_the_method": "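L(-tk) cells stably expressing α1β3γ2 were grown in DMEM/10% FBS and induced with 1 μM dexamethasone (final), then harvested 3–4 days later. Cells were sonicated in 10 mM Tris-HCl pH 7.4, 100 mM KCl with protease inhibitors; the 100,000 g pellet was used. About 200 μg protein was incubated with increasing test compound and 1.2 nM [3H]flumazenil for 90 min on ice, then filtered. Nonspecific binding: 10 μM clonazepam. 4–5 independent runs.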"}, "[7]": {"assay": "Pharmacokinetics of HZ166 in the brain", "type": "in vivo, mouse", "conditions": "48 mg / kg i.p."}, "[8]": {"biological_target": "native GABAA receptors in membranes prepared from brain", "assay": "[3H]flumazenil competition binding, brain membranes", "conditions": "mouse brain membranes, 1.2 nM [3H]flumazenil, mean ± SD of 3", "summary_of_the_method": "as §1"}, "[9]": {"test_system": "chronic constriction injury (CCI) of the sciatic nerve", "assay": "Tolerance development in the CCI model", "type": "in vivo, mouse", "conditions": "16 mg / kg i.p. once daily for 9 days, CCI mice, versus chronic vehicle", "summary_of_the_method": "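Starting day 7 after left sciatic CCI, mice got test compound 16 mg/kg or vehicle i.p. once daily for 9 days. On day 10, each group was split to receive acute vehicle or 16 mg/kg i.p. Dynamic von Frey thresholds were followed for 3 h (4–5 readings averaged). %MPE was taken after 3, 5 and 10 days of treatment. n = 6/group.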"}, "sedation [10]": {"test_system": "sedation", "conditions": "at anxiolytic doses; ref Fischer et al., 2010; cited from earlier work"}, "[11]": {"conditions": "i.p., 60 min recording starting 60 min after injection"}, "[12]": {"conditions": "CCI mice day 7, i.p., mechanical sensitization, Hill fit"}}, "note": "Where two headings read alike, the source gives them in different places."}
{"compound": "NCC1(CC(=O)O)CCCCC1", "note": "[gabapentin, reference compound]", "values": [{"measurement": "Dose causing significant impairment of motor performance in the rotarod test", "setting": "motor coordination; male", "result": 90, "unit": "mg/kg"}, {"measurement": "Doses that did not interfere with rotarod performance", "setting": "motor coordination; male", "result": "≤ 30", "unit": "mg/kg"}, {"measurement": "Doses with significant reduction in locomotor activity", "setting": "locomotor activity; [11]", "result": "≥ 30", "unit": "mg/kg"}, {"measurement": "Emax (maximum antihyperalgesic effect, %MPE)", "setting": "[1]; [12]", "result": "84 ± 1.4", "unit": "%"}, {"measurement": "ED50", "setting": "[1]; Mus musculus, ip, read-out: ED50 antihyperalgesia", "result": "6.2 ± 0.4", "unit": "mg/kg"}]}
{"compound": "Cn1ncnc1COc1nn2c(-c3cc(F)ccc3F)nnc2cc1C(C)(C)C", "note": "[L-838,417]", "values": [{"measurement": "Analgesic effect during repeated administration (tolerance)", "setting": "[2]", "result": "did not decline"}, {"measurement": "Antihyperalgesic activity in rat neuropathic pain model", "setting": "[2]", "result": "good antihyperalgesic activity"}]}
{"compound": "CCOC(=O)c1ncn2c1CN(C)C(=O)c1cc(F)ccc1-2", "note": "[Flumazenil, flumazenil, reference compound]", "values": [{"measurement": "Effect of flumazenil on the antihyperalgesic effect of HZ166", "setting": "[1]; flumazenil 10 mg / kg i.p., HZ166 16 mg / kg", "result": "almost completely reversed"}]}
{"compound": "MRK409", "values": [{"measurement": "Sedation in humans", "setting": "sedation [3]", "result": "sedative effects in man"}]}
{"compound": "CN1CC[C@]23c4c5ccc(O)c4O[C@H]2[C@@H](O)C=C[C@H]3[C@H]1C5", "note": "[morphine]", "values": [{"measurement": "Analgesic effect during repeated administration (tolerance)", "setting": "[2]", "result": "complete tolerance developed"}]}
{"compound": "C#Cc1ccc2c(c1)C(c1ccccn1)=NCc1c(C(=O)OCC)ncn1-2", "note": "[HZ166]", "values": [{"measurement": "AUC of PWL, injured paw", "setting": "[4]; CCI mice day 7, 16 mg / kg i.p., 3 hours, n = 6", "result": "4.33 ± 1.95", "unit": "s·h"}, {"measurement": "Time of peak effect on PWL after i.p. administration", "setting": "[4]; CCI mice, 16 mg / kg i.p.", "result": "[…]"}, {"measurement": "Ki", "setting": "[5]", "result": "189 ± 10", "unit": "nM"}, {"measurement": "Doses that did not interfere with rotarod performance", "setting": "motor coordination", "result": "≤ 160", "unit": "mg/kg"}, {"measurement": "Affinity to α2-GABAA receptors higher than that to α1-GABAA receptors", "setting": "α2β3γ2 GABAA receptor", "result": "about 40%"}, {"measurement": "AUC of mechanical PWT", "setting": "[6]", "result": "1.55 ± 0.21", "unit": "g·h"}, {"measurement": "Ki", "setting": "α1β3γ2 GABAA receptor", "result": "[…]"}, {"measurement": "tmax in brain", "setting": "[7]; CCI operated mice", "result": "≤ 30", "unit": "min"}, {"measurement": "estimated α half-life (brain)", "setting": "[7]; initial elimination phase", "result": 23.4, "unit": "min"}, {"measurement": "estimated apparent terminal half-life (brain)", "setting": "[7]; β-phase", "result": 396, "unit": "min"}, {"measurement": "estimated ED50 sedation", "setting": "locomotor activity; estimated from locomotor activity, Fig. 6", "result": 97, "unit": "mg/kg"}, {"measurement": "Motor activity at 16 and 48 mg / kg", "setting": "locomotor activity; [11]", "result": "did not significantly impair motor activity"}, {"measurement": "Motor activity at 100 and 160 mg / kg", "setting": "locomotor activity; [11]", "result": "Significant reduction of activity"}, {"measurement": "Ki", "setting": "[8]", "result": "282 ± 6", "unit": "nM"}, {"measurement": "ED50 antihyperalgesia", "setting": "[1]; CCI mice day 7, i.p., mechanical sensitization, %MPE at 1 h, Hill fit", "result": "5.3 ± 1.8", "unit": "mg/kg"}, {"measurement": "Emax (maximum antihyperalgesic effect, %MPE)", "setting": "[1]; [12]", "result": "66 ± 5", "unit": "%"}, {"measurement": "Time of maximum effect on ipsilateral PWT after injection", "setting": "[1]; CCI mice, i.p.", "result": "about 1 h"}, {"measurement": "Doses with statistically significant antihyperalgesic effects", "setting": "[1]; CCI mice, i.p., %MPE at 1 h", "result": "≥ 5", "unit": "mg/kg"}, {"measurement": "PWTs of the contralateral paw", "setting": "[1]; CCI mice, i.p., uninjured paw", "result": "not affected"}, {"measurement": "Tolerance development (analgesic activity after chronic treatment)", "setting": "[9]", "result": "no loss of antihyperalgesic activity"}, {"measurement": "Sedation in primates", "setting": "sedation [10]", "result": "does not cause sedation"}]}
